# Measurements from PubChem BioAssay.
# “And” between values parts separate entries of the source, which are not always exact repeats. Equal values may be shown once. The source made the active and inactive calls.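 The calls were made as follows, unless noted: active = viability loss from added drug above about 55%, and viability with drug at most 40%, in both replicates (limit read from the data, passing the limit was not always enough); inconclusive = both conditions met in only one replicate; inactive = neither replicate meets both conditions.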
# Legend:
# [1] = molecular target: Pantothenate synthetase (Mycobacterium tuberculosis (strain ATCC 25618 / H37Rv)) (UniProt P9WIL5); assay: Coupled enzyme confirmation of inhibitors against recombinant Mtb PanC (AID 375; call rule not given here;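 also: 0% = full reaction with vehicle and 100% = no enzyme background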); conditions: coupled enzyme assay; at 10 µM, stronger effect = higher value
# [2] = Her2 expression decrease, cell viability multiplex – SKBR3 breast tumor cells, AlphaScreen, ATP viability, primary screen (AID 461;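 active = Her2 level under about 52% in both replicate screens, with viability over 70% of control, limit read from the data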;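 as to Her2 level: lower value means less Her2 protein in the cells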;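 as to viability: percent of carrier control wells set as 100% viability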); conditions: SKBR3 Her2 protein level, 18-24 h, measured here: SKBR3 viability, ATP luminescence, at 10 µM
# [3] = molecular target: Receptor tyrosine-protein kinase erbB-2 (Homo sapiens) (UniProt P04626); assay: as above; conditions: 18-24 h, at 10 µM, stronger effect = lower value
# [4] = reduced viability of SK-BR-3 breast cancer cells – cell-based, 24 h, human, pilot screen (AID 572;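 active = viability at or below 10% of carrier control in both of two separate runs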;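 also: compound exposure lasted between 18 and 24 h rather than exactly 24 h; 100% = carrier-treated control wells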); conditions: SK-BR-3 viability, CellTiter-Glo luminescence, at 10 µM, stronger effect = lower value
# [5] = HUVEC growth inhibition – cell-based, human, primary screen (AID 575;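 active = viability at or below 30% in both replicate assays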;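 also: 100% = median of untreated cell wells with 0.1% DMSO on each plate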); conditions: HUVEC proliferation, CellTiter-Glo luminescence, 72 h; at 10 µM; stronger effect = lower value
# Method in brief: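 Timing: 72 h treatment at 37 °C; material: HUVEC primary cells; technique: CellTiter-Glo luminescence measuring cellular ATP; controls: vehicle and MePR control wells; measure: percent of median DMSO-control luminescence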
# [6] = H69AR cell proliferation blockers – human, duplicate replicates, primary screen (AID 580;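 active = viability at or under a set limit in both replicates, limit being median viability minus 3 SD, cut at about 48% in these data, passing the limit was not always enough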;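 also: 100% = mean luminescence of untreated wells and 0% = no signal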); conditions: H69AR lung tumor cells viability, ATP luminescence, 72 h; at 10 µM; stronger effect = lower value
# [7] = MRP1 drug-resistance reversers in H69AR cells – cell-based, doxorubicin co-treatment, pilot screen (AID 601); conditions: CellTiter-Glo, 72 h, at 10 µM; for differential viability (reversal): stronger effect = higher value
# [8] = yeast transport mutant growth inhibition pilot in 384-well plates, post-Golgi transport modulator project (AID 636; in the data active = inhibition above about 31%); conditions: absorbance 615 nm, about 18 h, stronger effect = higher value
# [9] = growth suppression of yeast trafficking mutant, preliminary HTS, modulators of trafficking downstream of Golgi apparatus project, 1536-format plate, OD 615 nm (AID 637; in the data active = inhibition above about 30%); conditions: yeast transport mutant growth, absorbance 615 nm, 18 h; stronger effect = higher value
# [10] = H69AR cells + 2 uM doxorubicin, measured here: viability with 2 uM doxorubicin, stronger effect = lower value
# [11] = H69AR cells, compound alone cytotoxicity
# Chain of Pantothenate synthetase (Mycobacterium tuberculosis (strain ATCC 25618 / H37Rv)) (P9WIL5 whole entry, looked up): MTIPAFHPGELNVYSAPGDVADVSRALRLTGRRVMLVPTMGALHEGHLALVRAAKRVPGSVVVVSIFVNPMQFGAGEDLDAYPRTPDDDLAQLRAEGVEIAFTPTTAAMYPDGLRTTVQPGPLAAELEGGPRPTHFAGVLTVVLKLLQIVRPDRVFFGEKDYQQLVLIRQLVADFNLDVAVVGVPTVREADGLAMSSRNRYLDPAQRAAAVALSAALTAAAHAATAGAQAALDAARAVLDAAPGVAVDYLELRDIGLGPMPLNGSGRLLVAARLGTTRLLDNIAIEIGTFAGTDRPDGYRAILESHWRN
# Chain of Receptor tyrosine-protein kinase erbB-2 (Homo sapiens) (P04626 whole entry, looked up): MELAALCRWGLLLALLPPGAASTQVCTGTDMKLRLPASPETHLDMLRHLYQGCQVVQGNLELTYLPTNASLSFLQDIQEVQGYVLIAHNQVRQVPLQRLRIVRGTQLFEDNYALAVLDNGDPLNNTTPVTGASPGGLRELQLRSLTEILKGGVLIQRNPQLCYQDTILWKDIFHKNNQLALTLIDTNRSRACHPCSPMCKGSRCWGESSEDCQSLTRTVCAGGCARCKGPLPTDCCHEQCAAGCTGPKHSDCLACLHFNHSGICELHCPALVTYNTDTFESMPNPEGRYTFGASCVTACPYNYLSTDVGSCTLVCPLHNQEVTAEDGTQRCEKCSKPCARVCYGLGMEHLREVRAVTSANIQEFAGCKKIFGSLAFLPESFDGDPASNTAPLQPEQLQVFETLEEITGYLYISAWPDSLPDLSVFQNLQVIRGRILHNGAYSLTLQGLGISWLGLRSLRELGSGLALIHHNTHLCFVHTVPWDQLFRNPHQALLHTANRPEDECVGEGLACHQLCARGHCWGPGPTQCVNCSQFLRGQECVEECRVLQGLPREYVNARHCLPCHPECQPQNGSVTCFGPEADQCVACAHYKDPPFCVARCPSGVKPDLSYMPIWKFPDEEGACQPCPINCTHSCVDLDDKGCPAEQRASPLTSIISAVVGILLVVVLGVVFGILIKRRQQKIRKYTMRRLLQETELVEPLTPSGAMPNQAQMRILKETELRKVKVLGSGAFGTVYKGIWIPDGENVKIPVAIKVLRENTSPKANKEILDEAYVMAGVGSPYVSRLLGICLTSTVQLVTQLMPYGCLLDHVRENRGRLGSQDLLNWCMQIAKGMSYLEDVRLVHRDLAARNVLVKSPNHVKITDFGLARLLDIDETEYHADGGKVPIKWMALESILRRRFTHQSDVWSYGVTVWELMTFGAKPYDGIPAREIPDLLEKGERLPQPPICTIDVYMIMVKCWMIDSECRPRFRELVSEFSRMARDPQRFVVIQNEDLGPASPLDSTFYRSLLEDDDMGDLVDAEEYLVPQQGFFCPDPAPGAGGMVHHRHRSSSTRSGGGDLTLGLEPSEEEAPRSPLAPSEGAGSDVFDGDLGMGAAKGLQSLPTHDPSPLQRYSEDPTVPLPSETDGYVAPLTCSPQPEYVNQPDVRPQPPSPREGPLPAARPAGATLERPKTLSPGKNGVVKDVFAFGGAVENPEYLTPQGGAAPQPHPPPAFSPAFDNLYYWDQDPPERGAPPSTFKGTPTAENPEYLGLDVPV
Compound,inhibition [1],viability [2],Her2 level [3],viability [4],viability [5],viability [6],differential viability (reversal) ([7]; H69AR cells + 2 uM doxorubicin),"viability [7, 10]","viability [7, 11]",inhibition [8],inhibition [9]
COC(=O)c1c(C)n(Cc2ccc3c(c2)OCO3)c2ccc(O)cc12,6% (inactive),116%,95% (inactive),116% (inactive),54.5% (inactive),105% (inactive),5.33% (inactive),100%,105%,-3.6% (inactive),-1.94% (inactive)
O=C(COc1ccc2ccccc2c1)N1CCN(C2CCN(Cc3ccccc3)CC2)CC1,0% (inactive),93%,92% (inactive),93% (inactive),62.5% (inactive),99.8% (inactive),3.83% (inactive),96%,99.8%,-0.13% (inactive),1.8% (inactive)
CC(C)N(CCC(C(N)=O)(c1ccccc1)c1ccccn1)C(C)C (stereo not drawn),0% (inactive),85%,114% (inactive),85% (inactive),121% (inactive),91.8% (inactive),-15.8% (inactive),108%,91.8%,–,–
CC1(C)C(c2ccccc2)=NC(c2cccnc2)N1O (stereo not drawn),0% (inactive),106%,96% (inactive),106% (inactive),106% (inactive),95.3% (inactive),-4.39% (inactive),99.7%,95.3%,-6.76% (inactive),5.74% (inactive)
c1ccc2c(c1)OCC(C1=NCCN1)O2 (stereo not drawn),0% (inactive),104%,108% (inactive),104% (inactive),108% (inactive),81.4% (inactive),9.15% (inactive),72.2%,81.4%,–,–
CC(C)(C)C(O)C(Oc1ccc(Cl)cc1)n1cncn1 (stereo not drawn),9% (inactive),86.5%,83.5% (inactive),86.5% (inactive),88.2% (inactive),87.2% (inactive),5.54% (inactive),81.7%,87.2%,-4.46% (inactive),94% (active)
CC1=C(C(=O)OC(C)C)[C@]2(C(=O)N(CC(N)=O)c3ccccc32)C(C#N)=C(N)O1,3% (inactive),92%,85.5% (inactive),92% (inactive),110% (inactive),113% (inactive),15.5% (inactive),97.5%,113%,-6.8% (inactive),19.5% (inactive)
OCCOCC#CCN1CCOCC1,0% (inactive),102%,114% (inactive),102% (inactive),101% (inactive),93.8% (inactive),3.84% (inactive),89.9%,93.8%,-1.45% (inactive),1.31% (inactive)
Cc1cc(NC(=O)COC(=O)c2c(C)nn(Cc3ccccc3)c2Cl)no1,0% (inactive),96%,102% (inactive),96% (inactive),79.2% (inactive),105% (inactive),19% (inactive),86%,105%,-4.27% (inactive),-8.03% (inactive)
C[N+]1(C)[C@@H]2CC[C@H]1CC(OC(=O)C(CO)c1ccccc1)C2 (stereo partly drawn),6% (inactive) and 13% (inactive),97.5% and 140%,100% (inactive) and 106% (inactive),97.5% (inactive) and 140% (inactive),103% (inactive) and 106% (inactive),100% (inactive) and 112% (inactive),4.59% (inactive) and 7.77% (inactive),95.6% and 104%,100% and 112%,–,–
NCCc1ccc(O)cc1,0% (inactive),112%,112% (inactive),112% (inactive),103% (inactive),96.2% (inactive),4.17% (inactive),92.1%,96.2%,-5% (inactive),-21.1% (inactive)
Cc1cnn(C2CCN(C)CC2)c1N,0% (inactive),97%,96.5% (inactive),97% (inactive),102% (inactive),104% (inactive),5.52% (inactive),98.4%,104%,0.14% (inactive),-5.41% (inactive)
Cc1ccc(CS(=O)(=O)CCC(=O)N2CCC3(CC2)OCCO3)cc1,7% (inactive),106%,118% (inactive),106% (inactive),121% (inactive),97.7% (inactive),9.99% (inactive),87.7%,97.7%,-4.87% (inactive),-0.82% (inactive)
CCN1c2nc3c(C)cccn3c(=O)c2CC2(C(=O)N(C)C(=O)N(C)C2=O)C1C (stereo not drawn),0% (inactive),101%,94.5% (inactive),101% (inactive),88.9% (inactive),91.4% (inactive),4.38% (inactive),87%,91.4%,-4.59% (inactive),-2.13% (inactive)
